Activity calls are given as the source filed them. The rule behind the calls is not given here.
How the values were obtained:
[1] = Intrinsic clearance in rat liver microsomes at 1 uM after 30 mins in presence of NADPH; assay type: ADME; details: read-out: CLH
[2] = biological target: T1, Glucokinase regulatory protein (Mus musculus, UniProt Q91X44); assay: Induction of GK translocation from nucleus to cytoplasm of mouse hepatocytes preincubated for 20 mins followed by glucose challenge measured after 40 mins by Hoechst 33342 staining-based assay; assay type: cell-based, Hepatocyte
T1 sequence (Q91X44 whole entry): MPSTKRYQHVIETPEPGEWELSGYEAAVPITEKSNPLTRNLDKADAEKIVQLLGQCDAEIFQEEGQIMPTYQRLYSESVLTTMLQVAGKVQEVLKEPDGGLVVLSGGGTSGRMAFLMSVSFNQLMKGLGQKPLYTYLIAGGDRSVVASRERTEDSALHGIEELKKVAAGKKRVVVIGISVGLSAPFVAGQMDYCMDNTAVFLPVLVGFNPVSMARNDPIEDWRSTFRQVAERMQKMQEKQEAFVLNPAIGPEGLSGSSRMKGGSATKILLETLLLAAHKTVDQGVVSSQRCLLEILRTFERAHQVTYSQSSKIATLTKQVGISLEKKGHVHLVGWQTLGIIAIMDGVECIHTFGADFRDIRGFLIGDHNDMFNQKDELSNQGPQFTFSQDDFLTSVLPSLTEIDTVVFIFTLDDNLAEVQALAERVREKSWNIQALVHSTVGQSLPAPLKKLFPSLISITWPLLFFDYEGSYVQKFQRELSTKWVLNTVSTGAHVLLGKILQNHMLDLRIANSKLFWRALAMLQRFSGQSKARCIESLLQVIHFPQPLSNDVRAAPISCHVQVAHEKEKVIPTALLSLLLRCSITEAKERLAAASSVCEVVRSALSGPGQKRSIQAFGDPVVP

[3] = Intrinsic clearance in human liver microsomes at 1 uM after 30 mins in presence of NADPH; assay type: ADME; details: read-out: CLH
[4] = biological target: T2, Glucokinase regulatory protein (Homo sapiens, UniProt Q14397); assay: Inhibition of fluorescein-labeled human GK interaction with biotin-labeled human GKRP incubated for 20 mins prior to addition of fluorescein-labeled GK measured after 2 to 4 hrs by Alpha Screen assay
T2 sequence (Q14397 whole entry): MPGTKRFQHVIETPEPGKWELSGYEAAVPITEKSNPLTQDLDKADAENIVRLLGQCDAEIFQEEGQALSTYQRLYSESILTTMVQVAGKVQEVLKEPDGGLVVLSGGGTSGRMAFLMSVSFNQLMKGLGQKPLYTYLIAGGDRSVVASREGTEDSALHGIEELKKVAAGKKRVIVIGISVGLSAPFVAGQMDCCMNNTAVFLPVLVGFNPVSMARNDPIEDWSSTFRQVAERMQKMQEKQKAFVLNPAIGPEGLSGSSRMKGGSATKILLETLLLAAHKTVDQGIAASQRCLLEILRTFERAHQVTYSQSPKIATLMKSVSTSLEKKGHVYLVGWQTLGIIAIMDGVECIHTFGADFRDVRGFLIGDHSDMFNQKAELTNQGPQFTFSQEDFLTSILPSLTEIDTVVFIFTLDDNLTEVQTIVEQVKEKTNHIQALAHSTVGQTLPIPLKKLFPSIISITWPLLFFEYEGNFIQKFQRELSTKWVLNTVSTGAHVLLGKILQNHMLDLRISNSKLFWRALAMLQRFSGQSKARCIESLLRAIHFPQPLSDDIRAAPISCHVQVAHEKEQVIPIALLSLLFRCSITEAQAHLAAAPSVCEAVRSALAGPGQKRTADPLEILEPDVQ

[5] = system: Mus musculus; assay: Antidiabetic activity in insulin-resistant db/db mouse assessed as reduction of fed blood glucose level at 50 mg/kg, po measured at 4 to 8 hrs; assay type: functional, organism-based; design: dose 50 mg/kg
Procedure, shortened: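 Fed db/db mice from 8–9 wk of age, acclimatized 1 wk; retro-orbital bleed at 8:00 AM, glucose by meter, randomized, only 300–500 mg/dL included. Oral gavage at 9:00 AM in 2% HPMC/1% Tween 80, pH 2.2 (MSA). Blood glucose at 4 and 8 h post-dose versus vehicle groups (n ≥ 7); ANCOVA.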

[6] = Oral bioavailability in rat at 10 mg/kg; assay type: ADME, organism-based; details: in vivo
[7] = system: Liver microsome; assay: Drug metabolism in rat liver microsomes assessed as oxidative metabolite formation; assay type: ADME
[8] = Volume of distribution at steady state in rat at 2 mg/kg, iv; assay type: ADME, organism-based; design: dose 2 mg/kg, route intravenous; details: in vivo, read-out: Vdss
Procedure, shortened: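 Intravenous PK at 2 mg/kg in 100% DMSO; steady-state volume of distribution derived from plasma profile.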

[9] = Clearance in rat at 2 mg/kg, iv; assay type: ADME, organism-based; design: dose 2 mg/kg, route intravenous; details: in vivo
[10] = Mean residence time in rat at 10 mg/kg, po; assay type: ADME, organism-based; design: dose 10 mg/kg, route oral; details: in vivo
Procedure, shortened: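 Oral PK at 10 mg/kg in 1% Tween 80, 2% HPMC, 97% water, […]; mean residence time from plasma profile.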

SMILES	microsomal CLint at 1 µM [1] [µL/min/mg]	EC50 [2] [µM]	microsomal CLint at 1 µM [3] [µL/min/mg]	IC50 [4] [µM]	further results
Nc1ccccc1S(=O)(=O)N1CCN(c2ccc(C(O)(C(F)(F)F)C(F)(F)F)cc2)CC1	237	> 12.5			
CC(C)(C)C#CC1CN(S(=O)(=O)c2ccc(N)nc2)CCN1c1ccc(C(O)(C(F)(F)F)C(F)(F)F)cc1 (racemic)	90	> 12.5	< 14	1.43	
Nc1ncc(S(=O)(=O)N2CCN(c3ccc(C(O)(C(F)(F)F)C(F)(F)F)cc3)CC2)cn1	< 14				
CCC#CC1CN(S(=O)(=O)c2ccc(N)nc2)CCN1c1ccc(C(O)(C(F)(F)F)C(F)(F)F)cc1 (racemic)	109	2.93	< 14	0.056	
O=S(=O)(c1ccccc1)N1CCN(c2ccc(C(O)(C(F)(F)F)C(F)(F)F)cc2)CC1	94	> 12.5		1.01	
CC1CS(=O)(=O)CCN1C[C@H]1CN(S(=O)(=O)c2cccs2)CCN1c1ccc(C(C)(O)C(F)(F)F)cc1 (mixture of isomers)	93	> 12.5	132	0.09	
Nc1csc(S(=O)(=O)N2CCN(c3ccc(C(O)(C(F)(F)F)C(F)(F)F)cc3)CC2)c1	90	> 12.5		0.324	
Nc1cccc(S(=O)(=O)N2CCN(c3ccc(C(O)(C(F)(F)F)C(F)(F)F)cc3)CC2)c1	59	> 12.5		0.645	
C[C@H]1COCCN1C[C@H]1CN(S(=O)(=O)c2cccs2)CCN1c1ccc(C(C)(O)C(F)(F)F)cc1 (mixture of isomers)	> 399	0.82	451	0.007	
CC(O)(c1ccc(N2CCN(S(=O)(=O)c3cccs3)C[C@@H]2CN2CC3(COC3)C2)cc1)C(F)(F)F (mixture of isomers)	120	> 12.5	83	0.524	
CC(O)(c1ccc(N2CCN(S(=O)(=O)c3cccs3)C[C@@H]2CN2C3CCC2COC3)cc1)C(F)(F)F (mixture of isomers)	> 399	0.239	320	0.002	
Nc1ccc(S(=O)(=O)N2CCN(c3ccc(C(O)(C(F)(F)F)C(F)(F)F)cc3)CC2)s1	128	> 12.5		0.252	
C[C@](O)(c1ccc(N2CCN(S(=O)(=O)c3cccs3)C[C@@H]2CN2[C@H]3COC[C@@H]2[C@H](O)C3)cc1)C(F)(F)F	114	4.76	135	0.016	
CC(O)(c1ccc(N2CCN(S(=O)(=O)c3cccs3)C[C@@H]2CN2CCC(F)(F)CC2)cc1)C(F)(F)F (mixture of isomers)	349	> 12.5	280	0.439	
CC(O)(c1ccc(N2CCN(S(=O)(=O)c3cccs3)C[C@@H]2CN2[C@H]3COC[C@H]2[C@H](O)C3)cc1)C(F)(F)F (mixture of isomers)	321	1.69	302	0.044	
Nc1ccc(S(=O)(=O)N2CCN(c3ccc(C(O)(C(F)(F)F)C(F)(F)F)cc3)CC2)cc1	49	> 12.5		0.484	
CC(O)(c1ccc(N2CCN(S(=O)(=O)c3cccs3)C[C@@H]2CN2CCS(=O)(=O)CC2)cc1)C(F)(F)F (mixture of isomers)	50	> 12.5	92	0.343	
C[C@](O)(c1ccc(N2CCN(S(=O)(=O)c3cccs3)C[C@@H]2CN2[C@@H]3COC[C@H]2[C@@H](O)C3)cc1)C(F)(F)F	112	> 12.5	131	0.056	
CS(=O)(=O)c1ccc([C@@H](CC2CCCC2)C(=O)Nc2nccs2)cc1					Activity [5]: Active
CC(O)(c1ccc(N2CCN(S(=O)(=O)c3cccs3)C[C@@H]2CN2[C@H]3COC[C@H]2[C@@H](O)C3)cc1)C(F)(F)F (mixture of isomers)	141	1.29	125	0.026	
Nc1ccc(S(=O)(=O)N2CCN(c3ccc(C(O)(C(F)(F)F)C(F)(F)F)cc3)CC2)cn1	< 14	> 12.5	< 14		bioavailability [6]: 71%; Drug metabolism [7]: Not Active; Vd [8]: 1.41 L/kg; clearance [9]: 2 mL/min/kg; MRT [10]: 8.4 h
Nc1cc(S(=O)(=O)N2CCN(c3ccc(C(O)(C(F)(F)F)C(F)(F)F)cc3)CC2)ccn1	27	> 12.5		8.63	
CC#C[C@H]1CN(S(=O)(=O)c2ccc(N)nc2)CCN1c1ccc([C@](C)(O)C(F)(F)F)cc1					bioavailability [6]: 57%; Vd [8]: 3.7 L/kg; MRT [10]: 2.9 h
O=S(=O)(c1cccs1)N1CCN(c2ccc(C(O)(C(F)(F)F)C(F)(F)F)cc2)CC1	150				
C[C@@](O)(c1ccc(N2CCN(S(=O)(=O)c3cccs3)C[C@@H]2CN2[C@@H]3COC[C@H]2[C@@H](O)C3)cc1)C(F)(F)F	155	1.67	99	0.025	
Nc1ccc(S(=O)(=O)N2CCN(c3ccc(C(O)(C(F)(F)F)C(F)(F)F)cc3)C(C#CC3CC3)C2)cn1 (racemic)	61	> 12.5	52	0.779	
